Test results from ChEMBL document CHEMBL4261563, “Synthesis and in vitro evaluation of substituted 3-cinnamoyl-4-hydroxy-pyran-2-one (CHP) in pursuit of new potential antituberculosis agents” (Medchemcomm, 2018).
Values after ≈ are worked out from the molar mass of the structure shown.

What was measured:
[1] = system: Mycobacterium tuberculosis; assay: Antitubercular activity against Mycobacterium tuberculosis H37Rv after 2 weeks by broth microdilution method; assay type: functional; conditions: 336 h
In short: (§1)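 Middlebrook 7H9 broth microdilution with 10% ADC, compounds at […] μg ml−1 in duplicate. Each well received mid-log M. tuberculosis H37Rv at ∼1 × 10^5 CFU ml−1, checked by plating 10-fold dilutions on 7H11 agar (37 °C, read at four weeks). Drug-free broth was the negative control. MIC was the lowest concentration (μg ml−1) preventing visible growth after two weeks.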

HEK293 = assay: Cytotoxicity against HEK293 cells by MTT assay; assay type: cell-based, Homo sapiens; conditions: for IC50: Homo sapiens, HEK293; for Activity: human, hek293
In short: (§2)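 HEK-293 (from NCCS, Pune) treated at 1, 20, 40 and 80 μM, then at 100 μM. Percentage growth inhibition measured by MTT assay. IC50 assigned from whether inhibition reached ≥50% at 100 μM, the highest concentration tested.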

[2] = system: Mycolicibacterium smegmatis; assay: Antimycobacterial activity against Mycobacterium smegmatis after 72 hrs by broth microdilution method; assay type: functional
Staphylococcus aureus = assay: Antibacterial activity against Staphylococcus aureus ATCC 25923 after 24 hrs by broth microdilution method; assay type: functional; conditions: ATCC 25923, 24 h
In short: (§3)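 Strains revived on Mueller Hinton agar, 37 °C for 24 h. MIC by broth microdilution in MH broth, read after 24 h at 37 °C by visual turbidity, highest concentration tested 128 μg ml−1. Levofloxacin as positive control.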

[3] = system: Staphylococcus epidermidis; assay: Antibacterial activity against Staphylococcus epidermidis ATCC 12228 after 24 hrs by broth microdilution method; assay type: functional; conditions: ATCC 12228, 24 h; in short: as §3
[4] = Cytotoxicity against HEK293 cells assessed as growth inhibition at 100 uM by MTT assay relative to control; assay type: cell-based; conditions: human, read-out: GI; in short: as §2
Micrococcus luteus = assay: Antibacterial activity against Micrococcus luteus ATCC 10240 after 24 hrs by broth microdilution method; assay type: functional; conditions: ATCC 10240, 24 h; in short: as §3
Enterococcus faecalis = assay: Antibacterial activity against Enterococcus faecalis ATCC 51299 after 24 hrs by broth microdilution method; assay type: functional; conditions: ATCC 51299, 24 h; in short: as §3
[5] = Cytotoxicity against human MCF7 cells assessed as growth inhibition at 100 uM by MTT assay relative to control; assay type: cell-based; conditions: read-out: GI
In short: (§4)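 HCT-116, MCF-7 and PC-3 cells (from NCI, USA) exposed to double dilutions from 0.0 to 100 μM. Growth inhibition measured by MTT cell viability assay. Results given as mean ± standard deviation of percentage growth inhibition.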

Bacillus subtilis = assay: Antibacterial activity against Bacillus subtilis ATCC 11774 after 24 hrs by broth microdilution method; assay type: functional; conditions: ATCC 11774, 24 h; in short: as §3
[6] = Cytotoxicity against human HCT116 cells assessed as growth inhibition at 100 uM by MTT assay relative to control; assay type: cell-based, HCT-116; conditions: read-out: GI; in short: as §4
PC-3 = assay: Cytotoxicity against human PC3 cells assessed as growth inhibition by MTT assay; assay type: cell-based; conditions: for Activity: human, pc-3; in short: as §4
MCF7 = assay: Cytotoxicity against human MCF7 cells assessed as growth inhibition by MTT assay; assay type: cell-based; conditions: for Activity: human, mcf7; in short: as §4
HCT-116 = assay: Cytotoxicity against human HCT116 cells assessed as growth inhibition by MTT assay; assay type: cell-based; conditions: for Activity: human, hct-116; in short: as §4
Pseudomonas aeruginosa = assay: Antibacterial activity against Pseudomonas aeruginosa ATCC 10145 after 24 hrs by broth microdilution method; assay type: functional; conditions: ATCC 10145, 24 h; in short: as §3
Escherichia coli = assay: Antibacterial activity against Escherichia coli ATCC 10536 after 24 hrs by broth microdilution method; assay type: functional; conditions: ATCC 10536, 24 h; in short: as §3
[7] = Cytotoxicity against human PC3 cells assessed as growth inhibition at 100 uM by MTT assay relative to control; assay type: cell-based, PC-3; conditions: read-out: GI; in short: as §4
Klebsiella pneumoniae = assay: Antibacterial activity against Klebsiella pneumoniae ATCC BAA-2146 after 24 hrs by broth microdilution method; assay type: functional; conditions: ATCC BAA-2146, 24 h; in short: as §3
[8] = system: Mycobacterium tuberculosis; assay: Antitubercular activity against Mycobacterium tuberculosis H37Rv; assay type: functional; in short: as §1
[9] = Selectivity ratio of MIC for Mycobacterium smegmatis to MIC for Mycobacterium tuberculosis H37Rv; assay type: functional

Compound | MIC [1] [µg/mL] | IC50 (HEK293) [µM] | MIC ([2]; read-out: MIC) [µg/mL] | also measured
Cc1cccc(/C=C/C(=O)c2c(O)cc(C)oc2=O)c1 | 32 (≈ 118 µM) | 100 | > 128 | –
COc1ccc(/C=C/C(=O)c2c(O)cc(C)oc2=O)cc1 | 32 (≈ 112 µM) | 100 | > 128 | –
COc1ccc(OC)c(/C=C/C(=O)c2c(O)cc(C)oc2=O)c1 | 4 to 8 (≈ 12.6 to 25.3 µM) | 100 | > 128 | –
Cc1cc(O)c(C(=O)/C=C/c2ccc(C(F)(F)F)cc2)c(=O)o1 | 256 (≈ 790 µM) | 100 | > 128 | –
Cc1cc(O)c(C(=O)/C=C/c2ccccc2)c(=O)o1 | 4 (≈ 15.6 µM) | – | > 128 | MIC (Staphylococcus aureus): > 128 µg/mL; MIC [3]: > 128 µg/mL; inhibition at 100 µM [4]: 38 to 44%; MIC (Micrococcus luteus): > 128 µg/mL; MIC (Enterococcus faecalis): > 128 µg/mL; inhibition at 100 µM [5]: 38 to 44%; MIC (Bacillus subtilis): > 128 µg/mL; inhibition at 100 µM [6]: 50%; Activity (PC-3): Dose-dependent effect; Activity (MCF7): Dose-dependent effect; Activity (HCT-116): Dose-dependent effect; MIC (Pseudomonas aeruginosa): > 128 µg/mL; Activity (HEK293): Dose-dependent effect; MIC (Escherichia coli): > 128 µg/mL; inhibition at 100 µM [7]: 38 to 44%; MIC (Klebsiella pneumoniae): 128 µg/mL (≈ 499 µM)
COc1cc(/C=C/C(=O)c2c(O)cc(C)oc2=O)cc(OC)c1OC | 8 (≈ 23.1 µM) | 100 | > 128 | –
Cc1cc(O)c(C(=O)/C=C/c2cc(Br)cs2)c(=O)o1 | 4 to 8 (≈ 11.7 to 23.4 µM) | 100 | > 128 | –
CN[C@@H]1[C@H](O[C@H]2[C@H](O[C@H]3[C@H](O)[C@@H](O)[C@H](N=C(N)N)[C@@H](O)[C@@H]3N=C(N)N)O[C@@H](C)[C@]2(O)C=O)O[C@@H](CO)[C@H](O)[C@H]1O [STREPTOMYCIN] | 1.25 (≈ 2.15 µM) | – | – | –
Cc1cc(O)c(C(=O)/C=C/c2ccc(O)cc2)c(=O)o1 | 64 (≈ 235 µM) | – | > 128 | –
CCOc1ccc(/C=C/C(=O)c2c(O)cc(C)oc2=O)cc1 | 256 (≈ 852 µM) | – | > 128 | –
Cc1cc(O)c(C(=O)/C=C/c2ccccc2Cl)c(=O)o1 | 16 (≈ 55 µM) | > 100 | > 128 | –
Cc1cc(O)c(C(=O)/C=C/c2cccc(O)c2)c(=O)o1 | 8 to 16 (≈ 29.4 to 58.8 µM) | > 100 | > 128 | –
Cc1cc(O)c(C(=O)/C=C/c2ccsc2)c(=O)o1 | 32 to 64 (≈ 122 to 244 µM) | – | > 128 | –
COc1cc(OC)c(OC)cc1/C=C/C(=O)c1c(O)cc(C)oc1=O | 8 (≈ 23.1 µM) | 100 | > 128 | –
Cc1cc(O)c(C(=O)/C=C/c2cccc(C(F)(F)F)c2)c(=O)o1 | 256 (≈ 790 µM) | > 100 | > 128 | –
COc1ccccc1/C=C/C(=O)c1c(O)cc(C)oc1=O | 32 to 64 (≈ 112 to 224 µM) | – | > 128 | –
C[C@H]1COc2c(N3CCN(C)CC3)c(F)cc3c(=O)c(C(=O)O)cn1c23.C[C@H]1COc2c(N3CCN(C)CC3)c(F)cc3c(=O)c(C(=O)O)cn1c23.O [LEVOFLOXACIN] | 2.5 | – | 2.5 | MIC (Staphylococcus aureus): 0.078 to 0.156 µg/mL; MIC [3]: 0.039 to 0.078 µg/mL; MIC (Micrococcus luteus): 0.078 µg/mL; MIC (Enterococcus faecalis): 0.156 µg/mL; MIC (Bacillus subtilis): 0.39 µg/mL; MIC (Pseudomonas aeruginosa): 0.312 to 0.625 µg/mL; MIC (Escherichia coli): 0.078 µg/mL; MIC (Klebsiella pneumoniae): 0.625 to 1.25 µg/mL
COc1cc(C(F)(F)F)ccc1/C=C/C(=O)c1c(O)cc(C)oc1=O | 256 (≈ 723 µM) | 100 | > 128 | –
Cc1cc(O)c(C(=O)/C=C/c2ccc(Br)cc2)c(=O)o1 | 8 to 16 (≈ 23.9 to 47.7 µM) | 100 | > 128 | –
COc1cccc(/C=C/C(=O)c2c(O)cc(C)oc2=O)c1 | 8 to 16 (≈ 27.9 to 55.9 µM) | – | > 128 | –
Cc1cc(O)c(C(=O)/C=C/c2ccccc2O)c(=O)o1 | 8 to 16 (≈ 29.4 to 58.8 µM) | – | > 128 | –
NNC(=O)c1ccncc1 [ISONIAZID] | 0.312 (≈ 2.28 µM) | – | – | MIC [8]: 0.02 µg/mL (≈ 0.146 µM); Selectivity ratio [9]: 1000; MIC [2]: 25 µg/mL (≈ 182 µM)
Cc1cc(O)c(C(=O)/C=C/c2cccc(Br)c2)c(=O)o1 | 4 to 8 (≈ 11.9 to 23.9 µM) | 100 | > 128 | –
Cc1cc(O)c(C(=O)/C=C/c2ccccc2C(F)(F)F)c(=O)o1 | 8 (≈ 24.7 µM) | – | > 128 | –
Cc1cc(O)c(C(=O)/C=C/c2ccco2)c(=O)o1 | 16 to 32 (≈ 65 to 130 µM) | – | > 128 | –
CO[C@H]1/C=C/O[C@@]2(C)Oc3c(C)c(O)c4c(O)c(c(/C=N/N5CCN(C)CC5)c(O)c4c3C2=O)NC(=O)/C(C)=C\C=C\[C@H](C)[C@H](O)[C@@H](C)[C@@H](O)[C@@H](C)[C@H](OC(C)=O)[C@@H]1C [RIFAMPIN] | 0.078 (≈ 0.0948 µM) | – | – | MIC [8]: 0.2 µg/mL (≈ 0.243 µM); Selectivity ratio [9]: 500
CC[C@@H](CO)NCCN[C@@H](CC)CO [ETHAMBUTOL] | 2.5 (≈ 12.2 µM) | – | – | –
COc1cc(/C=C/C(=O)c2c(O)cc(C)oc2=O)ccc1O | 32 (≈ 106 µM) | > 100 | > 128 | –
CCOc1cccc(/C=C/C(=O)c2c(O)cc(C)oc2=O)c1 | 4 (≈ 13.3 µM) | 80 to 100 | > 128 | MIC (Staphylococcus aureus): > 128 µg/mL; MIC [3]: > 128 µg/mL; inhibition at 100 µM [4]: 67 to 70%; MIC (Micrococcus luteus): > 128 µg/mL; MIC (Enterococcus faecalis): > 128 µg/mL; inhibition at 100 µM [5]: 67 to 70%; MIC (Bacillus subtilis): > 128 µg/mL; inhibition at 100 µM [6]: 67 to 70%; IC50 (PC-3; Homo sapiens, PC-3): 80 µM; Activity (PC-3): Dose-dependent effect; IC50 (MCF7; Homo sapiens, MCF7): 80 µM; Activity (MCF7): Dose-dependent effect; IC50 (HCT-116; Homo sapiens, HCT-116): 80 µM; Activity (HCT-116): Dose-dependent effect; MIC (Pseudomonas aeruginosa): > 128 µg/mL; Activity (HEK293): Dose-dependent effect; MIC (Escherichia coli): > 128 µg/mL; inhibition at 100 µM [7]: 67 to 70%; MIC (Klebsiella pneumoniae): 128 µg/mL (≈ 426 µM)
Cc1ccc(/C=C/C(=O)c2c(O)cc(C)oc2=O)cc1 | 8 (≈ 29.6 µM) | > 100 | > 128 | –
